Activity calls are given as the source filed them.
What was measured:
Neprilysin [1] = molecular target: T1, Neprilysin (Oryctolagus cuniculus, UniProt P08049); experiment: (§1) Inhibition of enkephalinase activity in membranes prepared from rabbit
T1 sequence (P08049 whole entry): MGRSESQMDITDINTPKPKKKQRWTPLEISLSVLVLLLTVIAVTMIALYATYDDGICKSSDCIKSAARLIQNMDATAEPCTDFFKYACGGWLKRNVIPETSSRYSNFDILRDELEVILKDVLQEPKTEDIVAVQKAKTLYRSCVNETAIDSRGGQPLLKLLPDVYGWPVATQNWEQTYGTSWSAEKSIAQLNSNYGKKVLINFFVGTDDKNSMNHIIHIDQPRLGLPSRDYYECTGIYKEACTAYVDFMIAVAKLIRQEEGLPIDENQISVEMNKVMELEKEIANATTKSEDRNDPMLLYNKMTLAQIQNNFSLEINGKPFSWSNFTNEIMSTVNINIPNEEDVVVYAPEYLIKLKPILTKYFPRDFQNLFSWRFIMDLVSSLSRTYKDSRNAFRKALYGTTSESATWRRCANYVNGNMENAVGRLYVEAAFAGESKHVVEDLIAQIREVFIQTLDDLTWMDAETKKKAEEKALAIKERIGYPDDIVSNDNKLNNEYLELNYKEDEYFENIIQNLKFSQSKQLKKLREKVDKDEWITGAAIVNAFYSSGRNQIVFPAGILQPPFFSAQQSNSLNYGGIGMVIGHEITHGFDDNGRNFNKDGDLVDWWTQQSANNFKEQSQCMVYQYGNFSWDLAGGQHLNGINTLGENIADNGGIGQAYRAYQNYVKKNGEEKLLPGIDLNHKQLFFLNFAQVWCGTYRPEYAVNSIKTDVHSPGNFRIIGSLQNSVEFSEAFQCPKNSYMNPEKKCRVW
In short: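 Rabbit protease 24.11 (15 ng protein) incubated 10 min at 37 °C with [Tyr-3H]Leu-enkephalin plus unlabeled Leu-enkephalin (1 μM final) in 50 mM Tris-HCl, pH 6.5. Stopped with TFA. Tyr-Gly-Gly product separated from substrate by C4 reverse-phase HPLC (isocratic, 0.09% TFA/acetonitrile). Fractions counted by scintillation.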

Neprilysin [2] = molecular target: T2, Neprilysin (Rattus norvegicus, UniProt P07861); experiment: Inhibition of enkephalinase activity in synaptic membranes prepared from rat striatum; type: cell membranes
T2 sequence (P07861 whole entry): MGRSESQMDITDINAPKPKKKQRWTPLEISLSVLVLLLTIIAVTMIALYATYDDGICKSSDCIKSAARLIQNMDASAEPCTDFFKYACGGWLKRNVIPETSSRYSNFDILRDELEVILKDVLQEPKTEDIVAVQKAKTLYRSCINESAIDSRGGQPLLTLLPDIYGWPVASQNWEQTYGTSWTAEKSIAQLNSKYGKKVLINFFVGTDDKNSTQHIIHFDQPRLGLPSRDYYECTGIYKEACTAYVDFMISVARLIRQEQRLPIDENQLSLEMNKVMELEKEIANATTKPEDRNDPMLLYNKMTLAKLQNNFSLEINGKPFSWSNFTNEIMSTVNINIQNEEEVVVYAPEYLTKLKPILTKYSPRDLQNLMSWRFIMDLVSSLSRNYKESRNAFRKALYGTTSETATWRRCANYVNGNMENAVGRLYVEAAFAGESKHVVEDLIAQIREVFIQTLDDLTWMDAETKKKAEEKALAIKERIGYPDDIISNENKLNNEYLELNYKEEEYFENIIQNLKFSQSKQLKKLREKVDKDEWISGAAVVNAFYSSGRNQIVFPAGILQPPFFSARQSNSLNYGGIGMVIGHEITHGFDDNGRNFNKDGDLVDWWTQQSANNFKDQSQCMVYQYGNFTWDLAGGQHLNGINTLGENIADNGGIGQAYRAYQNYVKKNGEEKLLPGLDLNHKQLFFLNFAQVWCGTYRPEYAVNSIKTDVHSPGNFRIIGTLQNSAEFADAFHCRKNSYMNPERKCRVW

Neprilysin [3] = molecular target: T1, Neprilysin; experiment: as §1; remark: listed apart in the source
Mus musculus [4] = experiment: Stretching activity in male CF-1 mice, after the intra peritoneal administration of acetic acid and subcutaneous administration of compound; type: functional
In short: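 Male CF-1 mice (18–22 g), twelve per dose of agent or vehicle, dosed sc 15 min before ip 3% aqueous acetic acid at 10 mL/kg. Five minutes after irritant, stretching episodes counted over 10 min. ED50 derived from these counts.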

Opioid receptor = experiment: Ability to displace tritium-labeled naloxone at opiate receptors, at 10 uM concentration
Mus musculus [5] = experiment: Doubling of hotplate jump-latency activity in mouse after subcutaneous administration is determined; type: functional
In short: (§2)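 Male CF1 mice (18–23 g) dosed icv or sc; 15 min later placed singly on a copper hot plate held at 55 °C. Latency to jump recorded, cutoff 240 s. MED = minimum effective dose. ED200 = dose doubling jump latency.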

Mus musculus [6] = experiment: Antinociceptive effect was determined by mouse hot plate assay after sc administration of the compound; type: functional; in short: as §2
Mus musculus [7] = experiment: Hot-plate jump-latency activity in mouse 15 minutes after subcutaneous administration; type: functional; conditions: sc, 0.25 h, read-out: MED; in short: as §2
[8] = molecular target: Mu-type opioid receptor (Mus musculus) (UniProt P42866); experiment: Ability to displace tritium-labeled naloxone at opioid receptor, at 10 uM concentration
Chain of Mu-type opioid receptor (Mus musculus) (P42866 whole entry): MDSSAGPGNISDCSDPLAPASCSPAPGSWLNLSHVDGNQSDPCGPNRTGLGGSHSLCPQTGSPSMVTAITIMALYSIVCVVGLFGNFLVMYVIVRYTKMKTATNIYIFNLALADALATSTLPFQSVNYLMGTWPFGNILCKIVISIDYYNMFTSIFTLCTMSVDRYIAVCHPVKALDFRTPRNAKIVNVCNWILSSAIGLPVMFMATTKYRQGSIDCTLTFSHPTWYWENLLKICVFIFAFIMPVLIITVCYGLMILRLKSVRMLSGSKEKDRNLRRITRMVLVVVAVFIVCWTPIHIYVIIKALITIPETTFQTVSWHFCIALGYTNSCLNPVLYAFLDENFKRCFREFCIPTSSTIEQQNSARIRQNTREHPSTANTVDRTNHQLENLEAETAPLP

[9] = molecular target: T3, Aminopeptidase N (Sus scrofa) (UniProt P15145); experiment: Inhibition of aminopeptidase; IA is inactive
T3 sequence (whole entry): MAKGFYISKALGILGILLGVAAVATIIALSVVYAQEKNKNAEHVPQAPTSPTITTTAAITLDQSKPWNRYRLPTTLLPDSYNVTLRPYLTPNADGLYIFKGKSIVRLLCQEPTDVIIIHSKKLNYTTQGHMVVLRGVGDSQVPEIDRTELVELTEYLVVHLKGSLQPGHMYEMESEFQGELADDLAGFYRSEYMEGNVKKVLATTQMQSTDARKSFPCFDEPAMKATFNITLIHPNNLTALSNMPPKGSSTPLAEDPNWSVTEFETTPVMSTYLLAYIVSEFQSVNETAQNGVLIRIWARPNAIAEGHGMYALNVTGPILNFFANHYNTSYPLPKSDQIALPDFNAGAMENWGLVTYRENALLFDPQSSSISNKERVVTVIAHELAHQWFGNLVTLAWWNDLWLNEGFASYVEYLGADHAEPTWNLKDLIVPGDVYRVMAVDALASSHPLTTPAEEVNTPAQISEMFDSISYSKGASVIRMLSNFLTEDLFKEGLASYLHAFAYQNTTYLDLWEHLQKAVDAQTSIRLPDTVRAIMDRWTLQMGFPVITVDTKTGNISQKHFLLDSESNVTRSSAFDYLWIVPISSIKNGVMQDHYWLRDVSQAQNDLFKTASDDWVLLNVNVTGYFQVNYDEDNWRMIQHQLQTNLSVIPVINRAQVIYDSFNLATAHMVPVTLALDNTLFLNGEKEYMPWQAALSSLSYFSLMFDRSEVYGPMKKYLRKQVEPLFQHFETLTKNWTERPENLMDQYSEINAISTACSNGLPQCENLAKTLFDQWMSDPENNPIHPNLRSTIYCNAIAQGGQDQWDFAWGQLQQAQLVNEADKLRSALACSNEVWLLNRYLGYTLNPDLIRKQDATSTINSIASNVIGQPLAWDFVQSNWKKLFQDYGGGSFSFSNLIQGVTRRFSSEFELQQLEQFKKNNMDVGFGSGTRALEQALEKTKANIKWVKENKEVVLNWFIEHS
In short: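 Kidney cortex membranes (75 μg protein) incubated 15 min at 37 °C in 50 mM Tris, pH 7.4, with 0.8 mM L-leucine p-nitroanilide (final). Reaction stopped with TCA, tubes centrifuged, p-nitroaniline read as OD at 410 nm.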

For `O=C(O)CCCNC(=O)[C@H](Cc1ccccc1)C[C@@H](Cc1ccccc1)C(=O)O`, which IC50 (Neprilysin [1]) is on record?
The IC50 was 0.0014 µM.

`O=C(O)c1ccc(NC(=O)[C@@H](Cc2ccccc2)C[C@H](Cc2ccccc2)C(=O)O)cc1` was tested. Which IC50 (Neprilysin [2]) did it give?
The IC50 was 0.8 µM.

How did the IC50 (Neprilysin [2]) turn out when `O=C(O)Cc1ccccc1NC(=O)[C@H](Cc1ccccc1)C[C@@H](Cc1ccccc1)C(=O)O` was run?
Its IC50 is 0.025 µM.

For `O=C(O)CC(=O)NC(Cc1ccccc1)CC(Cc1ccccc1)C(=O)O` (stereo not given), which IC50 (Neprilysin [3]) is on record?
Its IC50 is 0.062 µM.

`O=C(O)C(COCc1ccccc1)NC(=O)[C@H](Cc1ccccc1)C[C@@H](Cc1ccccc1)C(=O)O` (stereo not given in full) was tested. Which IC50 (Neprilysin [2]) did it give?
The IC50 was 0.006 µM.

Which IC50 (Neprilysin [3]) does the source give for `O=C(O)CCCNC(=O)C(Cc1ccccc1)CC(Cc1ccccc1)C(=O)O` (stereo not given) here?
The IC50 was 0.057 µM.

Which results are given for `O=C(NCc1ccc(O)c(O)c1)C(CS)Cc1ccccc1` (stereo not given)?
IC50 (Neprilysin [2]): 0.012 µM; ED50 (Mus musculus [4]): 5 mg/kg; inhibition (Opioid receptor): 15%; ED200 (Mus musculus [5]): 15 mg/kg

Which IC50 (Neprilysin [2]) does the source give for `O=C(O)C(CCc1ccccc1)NC(=O)[C@H](Cc1ccccc1)C[C@@H](Cc1ccccc1)C(=O)O` (stereo not given in full) here?
The IC50 was 0.005 µM.

Which IC50 (Neprilysin [2]) does the source give for `O=C(O)CNC(=O)[C@H](Cc1ccccc1)C[C@@H](Cc1ccccc1)C(=O)O` here?
Its IC50 is 0.004 µM.

`O=C([O-])[C@H](Cc1ccccc1)C[C@@H](Cc1ccccc1)C(=O)NCc1ccc(O)c(O)c1.[Na+]` was tested. Which IC50 (Neprilysin [2]) did it give?
The IC50 was 0.02 µM.

And the ED200 (Mus musculus [6])?
Its ED200 is >100 mg/kg.

With `O=C(O)C(Cc1c[nH]c2ccccc12)NC(=O)[C@H](Cc1ccccc1)C[C@@H](Cc1ccccc1)C(=O)O` (stereo not given in full) as the compound, how does the IC50 (Neprilysin [2]) read?
The IC50 was 0.074 µM.

`O=C(O)CCC(=O)NC(Cc1ccccc1)C[C@@H](Cc1ccccc1)C(=O)O` (stereo not given in full) was tested. Which IC50 (Neprilysin [3]) did it give?
The IC50 was 0.002 µM.

For `O=C(O)CCNC(=O)[C@H](Cc1ccccc1)C[C@@H](Cc1ccccc1)C(=O)OC1OC(=O)c2ccccc21` (stereo not given in full), which minimal effective dose (Mus musculus [7]) is on record?
Its minimal effective dose is 30 mg/kg.

For `O=C(O)C(Cc1ccccc1)NC(=O)[C@H](Cc1ccccc1)C[C@@H](Cc1ccccc1)C(=O)O` (stereo not given in full), which IC50 (Neprilysin [2]) is on record?
The IC50 was 0.029 µM.

With `COc1cc(CNC(=O)C(CS)Cc2ccccc2)ccc1O` (stereo not given) as the compound, how does the inhibition [8] read?
The inhibition was 30%.

And the IC50 (Neprilysin [1])?
The IC50 was 0.009 µM.

What about the inhibition [9] of the same compound?
Its inhibition is “inactive”.

What about the ED50 (Mus musculus [4]; sc) of the same compound?
The ED50 was 5.5 mg/kg.

What about the ED200 (Mus musculus [5]) of the same compound?
The ED200 was 6 mg/kg.

`O=C(O)CCCC(=O)NC(Cc1ccccc1)CC(Cc1ccccc1)C(=O)O` (stereo not given) was tested. Which IC50 (Neprilysin [3]) did it give?
The IC50 was 0.012 µM.

For `O=C(O)CCNC(=O)C(Cc1ccccc1)CC(Cc1ccccc1)C(=O)O` (stereo not given), which IC50 (Neprilysin [2]) is on record?
The IC50 was 0.018 µM.
